Hits are enriched below; roughly 2.6% of the tested compounds scored in any of these assays.
Runt-CBFb FRET: inhibitors of RUNX1 Runt–CBFb binding, primary screen, biochemical, FRET, Cerulean-Runt, Venus-CBFb, uHTS. Runt-related transcription factor 1 (Homo sapiens) + Core-binding factor subunit beta …. Cerulean-Runt/Venus-CBFb FRET ratio 530/480, 1 h. inhibition, % at 20 µM. 220,000 tested, 0.46% active. AID 1496, 2009;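 active = inhibition over about 50% at 20 µM in the single-dose screen, limit read from the data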;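 also: 0% = DMSO wells and 100% = excess unlabeled CBFb competitor control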
Target sequence (Q01196 whole entry, looked up): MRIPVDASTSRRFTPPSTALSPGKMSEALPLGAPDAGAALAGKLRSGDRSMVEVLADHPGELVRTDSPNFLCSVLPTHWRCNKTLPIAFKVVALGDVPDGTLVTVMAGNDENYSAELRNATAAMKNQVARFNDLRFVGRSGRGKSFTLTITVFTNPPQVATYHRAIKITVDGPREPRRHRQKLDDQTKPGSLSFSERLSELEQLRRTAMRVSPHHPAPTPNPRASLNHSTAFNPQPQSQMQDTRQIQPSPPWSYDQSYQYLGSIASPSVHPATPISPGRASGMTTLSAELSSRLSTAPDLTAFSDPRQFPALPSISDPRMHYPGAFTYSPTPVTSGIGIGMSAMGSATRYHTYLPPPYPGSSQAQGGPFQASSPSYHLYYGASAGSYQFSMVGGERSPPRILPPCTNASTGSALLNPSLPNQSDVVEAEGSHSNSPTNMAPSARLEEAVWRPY
Target sequence (Q13951 whole entry, looked up): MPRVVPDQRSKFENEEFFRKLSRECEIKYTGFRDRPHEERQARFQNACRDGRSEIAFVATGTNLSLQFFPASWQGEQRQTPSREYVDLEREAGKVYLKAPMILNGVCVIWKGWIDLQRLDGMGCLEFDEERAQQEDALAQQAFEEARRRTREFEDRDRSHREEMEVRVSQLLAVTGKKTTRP
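Reagent – Venus-CBFb binding partner, 100 nM · Assay system – Cerulean-tagged RUNX1 Runt domain (FRET donor) fusion protein · Input – 100 nM per protein · Incubation – two 1 h room-temperature incubations shielded from light · Measured by – FRET fluorescence · Medium – Tris buffer pH 7.5 with salts and BSA · Benchmarks – unlabeled CBFb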
RanGTP-Impb inh: inhibitors of RanGTP-importin-beta interaction, primary screen, biochemical, FRET, CFP-Ran, YFP-importin-beta, homogeneous | Ran GTPase (GTP-bound) - importin-beta complex | AID 2216, 2009 | inhibition, % (concentration not given with the values) | 300,000 tested, 1.1% active | cell-free CFP-Ran/YFP-importin-beta FRET ratio;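 active = more than half of the replicate wells show a fall in the fluorescence ratio signal beyond about 16%, limit read from the data, passing the limit was not always enough; inconclusive = exactly half of the replicate wells pass the set limit; inactive = fewer than half of replicates pass the limit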;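 also: 0% = DMSO wells and 100% = Ran loaded with GDP instead of GTP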
Runt-SMMHC FRET: inhibitors of RUNX1 Runt–CBFb-SMMHC binding, primary screen, biochemical, FRET, Cerulean-Runt, Venus-CBFb-SMMHC, uHTS. AID 1434, 2008. inhibition, % at 20 µM. Cerulean-Runt/Venus-CBFb-SMMHC FRET ratio 530/480, 1 h. 220,000 tested, 0.74% active;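 active = mean inhibition across duplicate retests at 20 µM reaching about 50%, limit read from the data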;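 also: 0% = DMSO wells and 100% = wells with excess untagged CBFb-SMMHC; inhibitors lower the FRET ratio by blocking Runt binding to CBFb-SMMHC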
VIM-2 inhibitor: VIM-2 metallo-beta-lactamase inhibitors, primary screen, biochemical, epi-absorbance readout, Pseudomonas aeruginosa enzyme. purified VIM-2, nitrocefin hydrolysis, epi-absorbance fluorescence. inhibition, % at 5.6 µM. 290,000 tested, 0.89% active;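 active = inhibition above the mean of all tested compounds plus 3 SD, cutoff set per screening run, cut at about 7.5% in these data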;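 also: red hydrolysis product quenches plate fluorescence so inhibitors raise well fluorescence; 0% = enzyme with DMSO and 100% = DMSO without enzyme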
IMP-1 inh: IMP-1 metallo-beta-lactamase inhibitors, primary screen, biochemical, epi-absorbance readout, Pseudomonas aeruginosa enzyme | metallo-beta-lactamase IMP-1 (Pseudomonas aeruginosa) | purified IMP-1, nitrocefin hydrolysis, epi-absorbance fluorescence | 290,000 tested, 0.45% active | inhibition, % at 5.6 µM;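 active = inhibition above the mean plus 3 SD of all compounds in the same screening run, cut at about 4.5% in these data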;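 also: 0% = IMP-1 with DMSO and 100% = DMSO wells lacking enzyme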
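Assay system: purified IMP-1; Quantity: IMP-1 0.2 nM before substrate addition; Medium: HEPES buffer pH 7.1 with ZnSO4 and Brij 35; Incubation: 15 min enzyme–compound preincubation, then 25 min nitrocefin reaction, 25 °C; Signal: fluorescence quenching readout, ex 480/em 530 nm; Controls: DMSO with and without IMP-1; Repeats: singlicate testing.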
Numbers without * were called inactive; ? = inconclusive; . = no result given.

SMILES	Runt-CBFb FRET	RanGTP-Impb inh	Runt-SMMHC FRET	VIM-2 inhibitor	IMP-1 inh
COc1cccc(Cn2c(=O)c3ccccc3n3nc(C)cc23)c1	-3	3	0	9.1*	1
O=C1C2C(c3ccccc3)C=CC(c3ccccc3)C2C(=O)N1c1cccnc1 (stereo not given)	-2	0	0	1	6.2*
Cc1cc(O)ccc1Nc1nc2ccccc2nc1Nc1ccc(O)cc1C	38	37*	.	0	1
CC1(C)C=C2C(=NN(c3ccccc3)C(N)=C2C#N)CO1	.	-1	.	-1	-3
O=C(Cn1c(=O)oc2cc(S(=O)(=O)N3CCCC3)ccc21)NC1CCCCC1	.	1	.	-3	-2
COc1ccc(CC2NCCC3=CC(=O)CCC32)cc1O (stereo not given)	.	29*	.	.	.
CCCCN(CC)CCNC(=O)c1cn(-c2ccc(Cl)cc2)c(=O)c2ccccc12	.	4	4	0	-1
CC(C)OCCCNC(=O)c1c(N)n(/N=C/c2ccccn2)c2nc3ccccc3nc12	-2	8	-1	-1	-3
CCc1ccc(OCC(=O)Nc2nnc(C3CCCC3)s2)cc1	.	-2	.	-7	-2
CC(C)c1cc(NCC2CCCO2)n2c(nc3ccccc32)c1C#N (stereo not given)	23	-3	46	9.9*	-2
O=C(Cn1cnc([N+](=O)[O-])n1)NCc1ccccc1	1	3	2	-2	-2
CCc1cc(=O)n2c([nH]c3ccccc32)c1C#N	7	-5	5	1	-1
Cn1c(-c2ccc(Br)o2)nc2ccccc21	10	10	11	3	1
O=c1[nH]c2c(s1)C(c1ccccc1)C1C3CCC(C3)C1S2 (stereo not given)	4	26*	11	6	-2
COc1ccc(-c2csc(NC(=O)Cc3cccc4ccccc34)c2C(=O)O)cc1	-3	5	-1	0	7.7*
Cc1ccc(/C=C(\CCC(=O)O)c2nc3ccccc3s2)cc1[N+](=O)[O-]	-9	-2	-1	8.8*	-1
CNc1ccc(/C=C(\CCC(=O)O)c2nc3ccccc3s2)cc1[N+](=O)[O-]	-5	?	-3	11*	-4
CCCc1cc(=O)oc2c(CN3CCOCC3)c(O)ccc12	.	5	90*	1	-2
CCn1c2ccccc2c2cc([N+](=O)[O-])ccc21	-3	-1	-2	-7	-2
O=C(NCc1ccncc1)C1CCCN(S(=O)(=O)c2cc(Cl)ccc2Cl)C1 (stereo not given)	.	0	.	.	.
COc1ccc(N2CCn3c2nc2c3c(=O)n(CCCc3ccccc3)c(=O)n2C)cc1	-4	.	-4	.	.
CCCCCCc1cc2cc(S(=O)(=O)c3ccc(Cl)cc3)c(=O)oc2cc1O	6	166*	81*	-3	-5
O=C(O)C=C1CCN(c2ncc(C(F)(F)F)cc2Cl)CC1	-3	-1	-3	0	0
O=C1N=C(N2CCCC2)S/C1=C\C=C\c1ccccc1	1	4	-4	0	-1
CC1(C)Cc2c(C#N)c(N)sc(=S)c2CS1	-3	-1	-40	1	6.4*
SMILES	Runt-CBFb FRET	RanGTP-Impb inh	Runt-SMMHC FRET	VIM-2 inhibitor	IMP-1 inh
Cc1ccc(N2C(=O)/C(=C/c3cccnc3)SC2=S)cc1	14	-5	1	2	1
Cc1ccn(-c2ccc(NC(=O)c3cccs3)cc2)n1	.	-1	.	0	-2
O=C(CN(Cc1ccc(Cl)cc1)C(=O)CNS(=O)(=O)c1ccccc1)NCC1CCCO1 (stereo not given)	.	1	.	-3	-4
Cc1ccc(S(=O)(=O)/C(C#N)=C/c2c(N3CCN(C)CC3)nc3ccccn3c2=O)cc1	7	65*	10	-1	-4
CC(=O)NC1(C(F)(F)F)NC(=O)N(CCc2ccccc2)C1=O (stereo not given)	.	-2	.	-2	-2
O=C(CN1CCN(c2ccccn2)CC1)Nc1ccc([N+](=O)[O-])cc1C(=O)Nc1ccccc1F	.	?	.	2	0
CC(=O)c1sc2nc(-c3cccs3)ccc2c1N	28	-38	83*	-3	-2
Cc1cc(=O)n(CC(=O)NCCN2CCOCC2)c2c1c(C)nn2-c1ccccc1	.	0	.	7	-1
CCOC(=O)c1c(NC(=O)Cn2c(C)nc3ccccc32)sc2c1CCC2	-7	-1	1	-3	-3
Cc1cc(=O)[nH]c(-n2[nH]c3c(c2=O)CCCC3)n1	-1	-8	-9	1	14*
NC(=O)c1c(NC(=O)C2COc3ccccc3O2)sc2c1CCN(Cc1ccccc1)C2 (stereo not given)	110*	-3	137*	-1	-3
COc1cc(/C=C(\C#N)c2nc3ccccc3[nH]2)c([N+](=O)[O-])cc1OCc1ccccc1	38	9	83*	-7	-7
Cc1c(Br)c(C(=O)NNC(=O)c2ccc(C(C)(C)C)cc2)nn1C	-1	-4	0	-3	-4
O=c1c2ccccc2n(CC(O)CN2CCCCC2)c2ccccc12 (stereo not given)	61*	96*	81*	-1	-1
CCn1c(CCc2ccccc2)nc2ccccc21	.	?	.	-2	-5
CC(=O)c1ccccc1C(=O)N1CCC(n2nccc2NC(=O)C2CC2)CC1	.	-2	.	-2	-3
CC1=NOC(=O)/C1=C\c1ccc(-c2ccc(Cl)c(C(=O)O)c2)o1	7	3	-3	1	-4
O=C1C/C(=C\c2c(F)cccc2Cl)N2CCC1CC2	-1	53*	-5	-6	-4
N=c1c(C(=O)NCC2CCCO2)cc2c(=O)n3ccccc3nc2n1Cc1ccccc1Cl (stereo not given)	.	188*	.	4	-1
CCCC12CN3CC(C)(CN(C1)C3c1cccs1)C2=O (stereo not given)	-1	1	-1	-1	0
CCn1c(=O)c2cc(C(=O)NCCC(C)C)sc2c2ccccc21	.	1	.	5	-2
COC(=O)c1c(N)n(-c2ccc(N3CCOCC3)cc2)c2nc3ccccc3nc12	-1	.	-1	.	.
CCCn1nc(NC(=O)c2ccco2)c2cc3cc(C)ccc3nc21	49	79*	82*	-2	-3
CSCC(C)N1CCC(n2nccc2NC(=O)c2ccccc2C)CC1 (stereo not given)	.	21*	.	2	-1
CCc1c(C)c2cc(Cl)c(O)c(CN3CCCC3)c2oc1=O	.	?	.	2	1

Bioassay records from PubChem.
